Assays:
Assay type in all cases: functional
Rattus norvegicus [1] = assay: Analgesic activity was assessed for inflamed rat-paw reversal of abnormal (three legged) gait expressed as ED50 (sc)
In short: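 Yeast (brewers') injected into plantar surface of left hind paw; gait scored 0–2 at 3 h. Rats scoring 2 received compound subcutaneously in normal saline; postdrug scores taken at set intervals. ≥50% gait reduction counted positive; ED50 = dose lowering score 2 to 1 in 50% of rats.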

Rattus norvegicus [2] = assay: Analgesic activity was measured using inflamed rat paw pressure threshold method expressed as ED50 (sc)
In short: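 Paw-pressure threshold in rats, left hind paw injected with 0.1 mL 20% brewers' yeast; threshold recorded 2 h post-yeast. Compound given subcutaneously in normal saline at times set by duration of action. Positive = ≥100% threshold rise; ED50 with 95% confidence limits via Finney linear arc sine transformation.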

Rattus norvegicus [3] = assay: Analgesic activity was measured using inflamed rat paw pressure threshold method expressed as ED50 (po)
In short: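 Modified Randall–Selitto: left hind paw sensitised with 0.1 mL 20% aqueous brewers' yeast, pressure-pain threshold read 2 h after yeast. Oral dosing in 2% starch/5% PEG 400/Tween 80, timed to peak effect. ≥100% threshold elevation positive; ED50 (dose giving this in 50% of rats) with 95% limits by Finney arc sine method.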

Mus musculus = assay: Analgesic activity was measured using mouse anti-writhing method expressed as ED50 (po)
In short: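 Mice in pairs; writhing induced by intraperitoneal phenyl-p-quinone 1 mg/kg. Compound given orally in 2% starch suspension with 5% PEG 400 and a drop of Tween 80.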

Rattus norvegicus [4] = assay: Analgesic activity for inflamed rat-paw reversal of abnormal (three legged) gait expressed as ED50 (po).
In short: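 Rats given brewers' yeast in plantar surface of left hind paw; 3 h later gait scored 0 (normal) to 2 (maximal abnormal). Rats scoring 2 dosed orally in 2% starch suspension with 5% PEG 400 and Tween 80; gait rescored at set intervals. ED50 = dose reducing score from 2 to 1 in 50% of rats.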

[5] = Rattus norvegicus, po, read-out: ED50
[6] = Mus musculus, po, read-out: ED50

Row | SMILES | ED50 (Rattus norvegicus [3]; [5]) | ED50 (Mus musculus; [6]) | ED50 (Rattus norvegicus [4]; [5]) | other results
1 | Cl.Oc1cccc(C23CNCC2C3)c1 (stereo not given) |  |  |  | ED50 (Rattus norvegicus [1]): 16 mg/kg; ED50 (Rattus norvegicus [2]): > 25 mg/kg
2 | Cl.FC(F)(F)c1ccc(C23CNCC2C3)cc1 (stereo not given) | 40 mg/kg | > 100 mg/kg | 38 mg/kg | 
3 | CC(C)c1ccc(C23CNCC2C3)cc1.Cl (stereo not given) |  | 30 mg/kg |  | ED50 (Rattus norvegicus [1]): 9 mg/kg; ED50 (Rattus norvegicus [2]): > 25 mg/kg
4 | COc1cccc(C23CC2CN(C)C3)c1.Cl (stereo not given) |  |  | > 100 mg/kg | 
5 | Cl.Clc1cccc(C23CNCC2C3)c1 (stereo not given) | 50 mg/kg | 34 mg/kg | > 50 mg/kg | 
6 | CN1CC2CC2(c2ccc(Cl)cc2)C1.Cl (stereo not given) | 60 mg/kg | < 100 mg/kg | > 50 mg/kg | 
7 | COc1ccc(C23CNCC2C3)cc1.Cl (stereo not given) | 49 mg/kg | 4 mg/kg | 24 mg/kg | 
8 | COc1ccc(C23CNCC2C3)cc1Br.Cl (stereo not given) |  |  | > 25 mg/kg | 
9 | Cl.Fc1ccc(C23CNCC2C3)cc1 (stereo not given) | 14 mg/kg | 34 mg/kg | > 50 mg/kg | 
10 | Cl.FC(F)(F)c1cc(C23CNCC2C3)ccc1Cl (stereo not given) |  |  | 177 mg/kg | 
11 | COc1cccc(C23CNCC2C3)c1.Cl (stereo not given) |  |  | 177 mg/kg | 
12 | Cl.Fc1cccc(C23CNCC2C3)c1 (stereo not given) | 67 mg/kg | 21 mg/kg | > 50 mg/kg | 
13 | Cl.Oc1ccc(C23CNCC2C3)cc1 (stereo not given) |  |  | > 200 mg/kg | 
14 | Cl.Clc1ccc(C23CNCC2C3)cc1Cl (stereo not given) |  |  | 141 mg/kg | 
15 | CCCCCCc1ccc(C23CNCC2C3)cc1.Cl (stereo not given) |  |  | > 50 mg/kg | 
16 | Cc1ccccc1C12CNCC1C2.Cl (stereo not given) |  | > 50 mg/kg | > 50 mg/kg | 
17 | CCOc1ccc(C23CNCC2C3)cc1.Cl (stereo not given) |  |  | 29 mg/kg | 
18 | CC(C)(C)c1ccc(C23CNCC2C3)cc1.Cl (stereo not given) |  |  | > 200 mg/kg | 
19 | Cc1cccc(C23CNCC2C3)c1.Cl (stereo not given) | 25 mg/kg | 18 mg/kg | > 50 mg/kg | 
20 | Cc1ccc(C23CC2CN(CC2CC2)C3)cc1.Cl (stereo not given) |  |  | > 50 mg/kg | 

Row | SMILES | ED50 (Rattus norvegicus [3]; [5]) | ED50 (Mus musculus; [6]) | ED50 (Rattus norvegicus [4]; [5]) | other results
21 | C=CCN1CC2CC2(c2ccc(C)cc2)C1.Cl (stereo not given) |  |  | > 50 mg/kg | 
22 | Cc1ccc(C23CC2CN(C)C3)cc1.Cl (stereo not given) | 24 mg/kg | 16 mg/kg | 20 mg/kg | 
23 | Brc1ccc(C23CNCC2C3)cc1.Cl (stereo not given) |  |  | 141 mg/kg | 
24 | CN1CC2CC2(c2cccc(O)c2)C1.Cl (stereo not given) |  | > 50 mg/kg | > 50 mg/kg | ED50 (Rattus norvegicus [2]): 25 mg/kg
25 | Cl.Clc1ccccc1C12CNCC1C2 (stereo not given) |  |  | > 100 mg/kg | 
26 | CCc1ccc(C23CNCC2C3)cc1.Cl (stereo not given) | 25 mg/kg | 24 mg/kg | 13 mg/kg | 
27 | CCCCCCN1CC2CC2(c2ccc(C)cc2)C1.Cl (stereo not given) |  |  | > 50 mg/kg | 
28 | Cl.FC(F)(F)c1cccc(C23CNCC2C3)c1 (stereo not given) | 50 mg/kg | 29 mg/kg | 28 mg/kg | 
29 | Cl.c1ccc(C23CNCC2C3)cc1 (single isomer, unassigned; (+)) |  |  |  | ED50 (Rattus norvegicus [3]): 79 mg/kg; ED50 (Rattus norvegicus [4]): 125 mg/kg
30 | Cl.c1ccc(C23CNCC2C3)cc1 (single isomer, unassigned; (-)) |  |  |  | ED50 (Rattus norvegicus [3]): 43 mg/kg; ED50 (Mus musculus): <50 mg/kg; ED50 (Rattus norvegicus [4]): >200 mg/kg
31 | Cc1ccc(C23CNCC2C3)cc1.Cl (single isomer, unassigned; (-)) [BICIFADINE HYDROCHLORIDE] |  |  |  | ED50 (Rattus norvegicus [3]): >25 mg/kg; ED50 (Rattus norvegicus [4]): >200 mg/kg
32 | Cl.Clc1ccc(C23CNCC2C3)cc1 (stereo in doubt; 2a) |  |  |  | ED50 (Rattus norvegicus [3]): 21 mg/kg; ED50 (Mus musculus): 21 mg/kg; ED50 (Rattus norvegicus [4]): 31 mg/kg
33 | Cc1ccc(C23CNCC2C3)cc1.Cl (stereo in doubt; 2b) [BICIFADINE HYDROCHLORIDE] |  | 13 mg/kg |  | ED50 (Rattus norvegicus [3]): 11 mg/kg; ED50 (Rattus norvegicus [1]): 4 mg/kg; ED50 (Rattus norvegicus [4]): 18 mg/kg
34 | Cl.c1ccc(C23CNCC2C3)cc1 (stereo in doubt; 2c) | 71 mg/kg | < 100 mg/kg |  | ED50 (Rattus norvegicus [4]): 70 mg/kg
35 | Cc1ccc(C23CNCC2C3)cc1.Cl (stereo in doubt; 2v) [BICIFADINE HYDROCHLORIDE] |  |  |  | ED50 (Rattus norvegicus [3]): <25 mg/kg; ED50 (Rattus norvegicus [4]): 17 mg/kg
36 | Cl.Clc1ccc(C23CNCC2C3)cc1 (stereo in doubt; 2x) |  |  |  | ED50 (Rattus norvegicus [3]): 13 mg/kg; ED50 (Mus musculus): 19 mg/kg; ED50 (Rattus norvegicus [4]): 25 mg/kg
37 | Cl.Clc1ccc(C23CNCC2C3)cc1 (stereo in doubt; 2y (-)) |  |  |  | ED50 (Rattus norvegicus [3]): >50 mg/kg; ED50 (Mus musculus): <100 mg/kg; ED50 (Rattus norvegicus [4]): 150 mg/kg
38 | CC(=O)Oc1ccccc1C(=O)O [ASPIRIN] | 150 mg/kg | 29 mg/kg | 74 mg/kg | 
39 | COc1ccc2c3c1O[C@H]1[C@@H](O)C=C[C@H]4[C@@H](C2)N(C)CC[C@@]341.COc1ccc2c3c1O[C@H]1[C@@H](O)C=C[C@H]4[C@@H](C2)N(C)CC[C@@]341.O.O=P(O)(O)O.O=P(O)(O)O [CODEINE PHOSPHATE] | 43 mg/kg | 9 mg/kg | 51 mg/kg | 
